For 33 molecules, IC50 and half-life results are on record in ChEMBL document CHEMBL2331531, “Synthesis and biological evaluation of urea derivatives as highly potent and selective rho kinase inhibitors” (J Med Chem, 2013).

Series [1] can be described thus: Inhibition of PKA (unknown origin) after 70 mins by luminescence assay. The arrangement: species or system Homo sapiens.
A short description of series [2]: Half life in human liver microsomes. Format: ADME, Microsome. On the technique in general: Liver microsomes are a subcellular fraction often used to study metabolism.
Series [3] addresses Rho-associated protein kinase 2 (Homo sapiens, UniProt O75116). Kind of series: Inhibition of ROCK2 (unknown origin) after 4 hrs by HTRF assay. Background: Time-resolved FRET reads energy transfer from a long-lived donor to a nearby acceptor.
Series [4] in a line: Inhibition of ROCK-mediated myosin light chain bisphosphorylation in rat A7R5 cells after 1 hr by fluorescence assay in presence of L-alpha-lysophosphatidic acid. Format: cell-based. In outline:
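A7r5 cells in 20% FBS DMEM, plated 5000/well overnight, serum-starved 4 h in 0.05% FBS DMEM; compound 13333 nM to 18 nM final for 1 h, then 10 μM LPA 10 min; fixed, permeabilized, anti-ppMLC plus IR800 secondary; infrared scan, ppMLC signal normalized to TO-PRO-3 nuclear signal. IC50 as mean of two or more experiments.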

As usually defined, the IC50 is the concentration that gives 50% inhibition. The half-life is the time in which the quantity being followed falls by half. A high value points to slow decline.

Rho-associated protein kinase 2, sequence (O75116 whole entry): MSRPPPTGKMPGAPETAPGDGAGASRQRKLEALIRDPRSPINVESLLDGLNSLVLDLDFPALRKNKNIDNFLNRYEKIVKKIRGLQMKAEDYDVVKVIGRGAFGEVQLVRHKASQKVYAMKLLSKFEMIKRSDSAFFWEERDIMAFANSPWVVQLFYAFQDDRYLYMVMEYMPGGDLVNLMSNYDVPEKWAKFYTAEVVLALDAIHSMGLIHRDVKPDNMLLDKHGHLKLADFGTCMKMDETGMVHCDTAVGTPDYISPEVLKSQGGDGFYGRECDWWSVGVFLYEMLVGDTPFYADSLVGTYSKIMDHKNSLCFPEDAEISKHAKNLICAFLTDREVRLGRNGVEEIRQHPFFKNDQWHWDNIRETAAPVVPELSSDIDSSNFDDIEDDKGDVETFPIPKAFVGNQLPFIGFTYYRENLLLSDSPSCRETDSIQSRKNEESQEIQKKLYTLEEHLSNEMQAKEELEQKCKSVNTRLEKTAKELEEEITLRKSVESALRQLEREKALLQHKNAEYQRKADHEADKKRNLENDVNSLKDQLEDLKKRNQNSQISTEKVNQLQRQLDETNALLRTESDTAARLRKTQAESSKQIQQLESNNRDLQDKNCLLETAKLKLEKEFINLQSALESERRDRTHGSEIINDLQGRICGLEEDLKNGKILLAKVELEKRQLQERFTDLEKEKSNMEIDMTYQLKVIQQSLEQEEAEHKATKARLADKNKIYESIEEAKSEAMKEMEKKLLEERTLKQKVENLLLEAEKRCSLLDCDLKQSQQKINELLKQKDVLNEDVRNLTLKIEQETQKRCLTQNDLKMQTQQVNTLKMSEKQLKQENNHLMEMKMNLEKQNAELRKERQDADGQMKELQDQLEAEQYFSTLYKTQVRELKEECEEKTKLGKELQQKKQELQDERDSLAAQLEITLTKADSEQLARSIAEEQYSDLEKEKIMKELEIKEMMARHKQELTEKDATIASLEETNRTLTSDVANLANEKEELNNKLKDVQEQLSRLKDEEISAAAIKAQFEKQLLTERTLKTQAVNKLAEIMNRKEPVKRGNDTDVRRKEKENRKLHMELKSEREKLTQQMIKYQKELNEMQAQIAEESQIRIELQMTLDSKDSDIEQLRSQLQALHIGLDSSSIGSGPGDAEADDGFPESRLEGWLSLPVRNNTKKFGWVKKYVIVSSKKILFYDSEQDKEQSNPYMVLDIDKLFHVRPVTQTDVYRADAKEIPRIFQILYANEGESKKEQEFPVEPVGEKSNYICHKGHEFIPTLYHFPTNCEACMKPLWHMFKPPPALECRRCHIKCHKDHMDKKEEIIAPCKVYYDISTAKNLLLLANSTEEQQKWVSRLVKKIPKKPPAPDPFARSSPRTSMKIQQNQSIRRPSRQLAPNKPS

With `O=C(Nc1ccc(-c2cn[nH]c2)cc1)NC(CCO)c1ccccc1` (configuration not stated), the results for the IC50 in series [1], in series [3] and in series [4] were 438 nM, 1 nM and 48 nM, respectively. The molecule also registered a half-life in series [2] above 120 min.

Consider `O=C(Nc1ccc(-c2cn[nH]c2)cc1)NC(CO)c1ccccc1` (configuration not stated), for which the half-maximal inhibitory concentration (IC50) in series [1] stood at 389 nM; in series [3], 2 nM; in series [4], 150 nM. In addition, in series [2], the half-life is above 120 min.

On to `COc1cccc(CN(CCO)C(=O)Nc2ccc(-c3cn[nH]c3)cc2OCCO)c1`, for which the IC50 is 615 nM in series [1], below 1 nM in series [3] and 220 nM in series [4].

With `COc1cccc(CN(CCN(C)C)C(=O)Nc2ccc(-c3cn[nH]c3)cc2OCCN(C)C)c1`, in series [3], it took 170 nM to reach half-maximal inhibition (IC50).

For `COc1cccc(CN(C(=O)Nc2ccc(-c3cn[nH]c3)cc2)C(C)C)c1`, the 50% inhibitory concentration (IC50) is 18400 nM in series [1], 3 nM in series [3] and 67 nM in series [4]. Besides, in series [2], the half-life worked out at 11 min.

In the case of `COCCN(Cc1cccc(OC)c1)C(=O)Nc1ccc(-c2cn[nH]c2)cc1`, the figures for the IC50 in series [1], in series [3] and in series [4] were 10500 nM, 17 nM and 180 nM, respectively. The molecule further gave a half-life in series [2] of 21 min.

Turning to `COc1cccc(CN(CCN)C(=O)Nc2ccc(-c3cn[nH]c3)cc2)c1`, the half-maximal inhibitory concentration (IC50) is 72 nM in series [1], below 1 nM in series [3] and 8 nM in series [4]. The same molecule showed a half-life in series [2] above 120 min.

For `COc1cccc(CN(CCCN2CCCC2)C(=O)Nc2ccc(-c3cn[nH]c3)cc2)c1`, the IC50 in series [1] is 228 nM; in series [3] it was 5 nM; in series [4], 18 nM. Moreover, the half-life in series [2] turned out to be 59 min.

`COc1cccc(CN(CCCN2CCOCC2)C(=O)Nc2ccc(-c3cn[nH]c3)cc2)c1`: the figures for the IC50 in series [1], in series [3] and in series [4] were 724 nM, 4 nM and 84 nM, respectively. In series [2], this molecule had a half-life of 4 min.

Consider `COc1cccc(CN(CCCN2CCCCC2)C(=O)Nc2ccc(-c3cn[nH]c3)cc2)c1`, for which the figures for the IC50 in series [1], in series [3] and in series [4] were 822 nM, 4 nM and 75 nM, respectively. For the same molecule, the half-life in series [2] was determined as 14 min.

As for `O=C(Nc1ccc(-c2cn[nH]c2)cc1F)N(CCO)Cc1ccccc1`, the IC50 in series [1] came to 1020 nM; in series [3], 14 nM; in series [4] it was 33 nM. Besides, the half-life in series [2] is above 120 min.

For the molecule `O=C(Nc1ccccc1)Nc1ccc(-c2cn[nH]c2)cc1`, the concentration for half-maximal inhibition (IC50) in series [1] is above 20000 nM; in series [3], 304 nM.

Turning to `O=C(NCCc1ccccc1)Nc1ccc(-c2cn[nH]c2)cc1`, the IC50 in series [1] is 3100 nM; in series [3] it was 88 nM; in series [4], above 2700 nM.

On to `O=C(NCCCc1ccccc1)Nc1ccc(-c2cn[nH]c2)cc1`, for which the IC50 is above 20000 nM in series [1] and 1020 nM in series [3].

As for `O=C(Nc1ccc(-c2cn[nH]c2)cc1)OCc1ccccc1`, the IC50 is above 20000 nM in series [1], 7 nM in series [3] and above 2700 nM in series [4].

For the molecule `O=C(Nc1ccc(-c2cn[nH]c2)cc1)OCCc1ccccc1`, the half-maximal inhibitory concentration (IC50) in series [1] was above 20000 nM; in series [3], 55 nM; in series [4], 2640 nM.

As for `O=C(CCc1ccccc1)Nc1ccc(-c2cn[nH]c2)cc1`, the values for the IC50 in series [1], in series [3] and in series [4] were 266 nM, 24 nM and 91 nM, respectively.

Take `O=C(Nc1ccc(-c2cn[nH]c2)cc1)N1CCc2ccccc2C1`: the results for the IC50 in series [1] and in series [3] were 8000 nM and 280 nM, respectively.

`O=C(NCC1CCCCC1)Nc1ccc(-c2cn[nH]c2)cc1`: the IC50 in series [1] was above 20000 nM; in series [3] it was 751 nM.

As to `COc1cccc(CNC(=O)Nc2ccc(-c3cn[nH]c3)cc2)c1OC`, the figures for the IC50 in series [1] and in series [3] were above 20000 nM and 253 nM, respectively.

Regarding `COc1ccc(CNC(=O)Nc2ccc(-c3cn[nH]c3)cc2)c(OC)c1`, the IC50 came out at 11200 nM in series [1] and 331 nM in series [3].

For `COc1ccc(OC)c(CNC(=O)Nc2ccc(-c3cn[nH]c3)cc2)c1`, the IC50 was above 20000 nM in series [1] and 570 nM in series [3].

On to `COc1cccc(OC)c1CNC(=O)Nc1ccc(-c2cn[nH]c2)cc1`, for which the values for the half-inhibitory concentration (IC50) in series [1] and in series [3] were 13500 nM and 924 nM, respectively.

Consider `COc1ccc(CNC(=O)Nc2ccc(-c3cn[nH]c3)cc2)cc1OC`, for which the values for the half-maximal inhibitory concentration (IC50) in series [1] and in series [3] were above 20000 nM and 425 nM, respectively.

Turning to `COc1cc(CNC(=O)Nc2ccc(-c3cn[nH]c3)cc2)cc(OC)c1`, the results for the half-inhibitory concentration (IC50) in series [1] and in series [3] were above 20000 nM and 281 nM, respectively.

`COc1ccc(CNC(=O)Nc2ccc(-c3cn[nH]c3)cc2)cc1F`: the half-maximal inhibitory concentration (IC50) came to 518 nM in series [1] and 357 nM in series [3].

Take `COc1cccc(CNC(=O)N(C)c2ccc(-c3cn[nH]c3)cc2)c1`: the IC50 was above 20000 nM in series [1] and 87 nM in series [3].

Take `COc1cccc(CNC(=O)N(CCO)c2ccc(-c3cn[nH]c3)cc2)c1`: the values for the IC50 in series [1] and in series [3] were above 20000 nM and 611 nM, respectively.

For the molecule `COc1cccc(CNC(=O)N(CCN(C)C)c2ccc(-c3cn[nH]c3)cc2)c1`, the IC50 amounted to 4200 nM in series [1] and 2980 nM in series [3].

In the case of `COc1cccc(CNC(=O)N(CCN2CCCC2)c2ccc(-c3cn[nH]c3)cc2)c1`, the IC50 in series [1] and in series [3] was above 20000 nM each time.

For the molecule `COc1cccc(CNC(=O)N(CCCN(C)C)c2ccc(-c3cn[nH]c3)cc2)c1`, the IC50 in series [1] was determined as 12000 nM; in series [3] it was 3320 nM.

Take `CCN(Cc1cccc(OC)c1)C(=O)Nc1ccc(-c2cn[nH]c2)cc1`: the 50% inhibitory concentration (IC50) came out at 4670 nM in series [1], 1 nM in series [3] and 44 nM in series [4]. The molecule further showed a half-life in series [2] of 25 min.

For `COc1cccc(CN(C(=O)Nc2ccc(-c3cn[nH]c3)cc2)C2CC2)c1`, the values for the IC50 in series [1], in series [3] and in series [4] were 1700 nM, 1 nM and 4 nM, respectively. Further, in series [2], the half-life was 25 min.
